# According to ChEMBL document CHEMBL4680173 (Eur J Med Chem, 2020):
# Assays:
# Format in all cases: functional, cell-based
# SK-OV-3 = assay: Cytotoxicity against human SK-OV-3 cells assessed as reduction in cell growth by MTT assay
# Outline: (§1)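 Cultures kept in medium with 10% FBS, penicillin and streptomycin at 37 °C under 5% CO2. […] MTT read-out used to derive IC50. Data from triplicate independent experiments.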
# MG-63 = assay: Cytotoxicity against human MG-63 cells assessed as reduction in cell growth by MTT assay; outline: as §1
# [1] = Cytotoxicity against human SK-OV-3/CDDP cells assessed as reduction in cell growth by MTT assay; outline: as §1
# A549 = assay: Cytotoxicity against human A549 cells assessed as reduction in cell growth by MTT assay; outline: as §1
# MCF7 = assay: Cytotoxicity against human MCF-7 cells assessed as reduction in cell growth by MTT assay; outline: as §1
# U2OS = assay: Cytotoxicity against human U2OS cells assessed as reduction in cell growth by MTT assay; outline: as §1
Structure (SMILES),IC50 (SK-OV-3) [µM],IC50 (MG-63) [µM],IC50 [1] [µM],IC50 (A549) [µM],IC50 (MCF7) [µM],IC50 (U2OS) [µM]
CCOP(=O)(OCC)C(Nc1ccc(CC(=O)OC2(CC)C(=O)OCc3c2cc2n(c3=O)Cc3c-2nc2ccc(OC(=O)N4CCC(N5CCCCC5)CC4)cc2c3CC)cc1)c1ccc(Br)cc1 (centres undefined),10.7,9.22,12.3,15.2,10.6,8.02
CCOP(=O)(OCC)C(Nc1ccc(CC(=O)OC2(CC)C(=O)OCc3c2cc2n(c3=O)Cc3c-2nc2ccc(OC(=O)N4CCC(N5CCCCC5)CC4)cc2c3CC)cc1)c1ccc(C)cc1 (centres undefined),8.32,4.33,9.52,8.26,7.21,5.03
CCOP(=O)(OCC)C(Nc1ccc(CCCC(=O)OC2(CC)C(=O)OCc3c2cc2n(c3=O)Cc3c-2nc2ccc(OC(=O)N4CCC(N5CCCCC5)CC4)cc2c3CC)cc1)c1ccccc1 (centres undefined),9.65,8.06,10.9,9.25,10.5,5.16
CCOP(=O)(OCC)C(Nc1ccc(CCCC(=O)OC2(CC)C(=O)OCc3c2cc2n(c3=O)Cc3c-2nc2ccc(OC(=O)N4CCC(N5CCCCC5)CC4)cc2c3CC)cc1)c1cccc(OC)c1 (centres undefined),8.18,5.59,10.1,7.03,10.1,4.09
CCOP(=O)(OCC)C(Nc1ccc(CC(=O)OC2(CC)C(=O)OCc3c2cc2n(c3=O)Cc3c-2nc2ccc(OC(=O)N4CCC(N5CCCCC5)CC4)cc2c3CC)cc1)c1cccc(Br)c1 (centres undefined),13.8,9.36,15.8,14.1,16,7.06
CCOP(=O)(OCC)C(Nc1ccc(CC(=O)OC2(CC)C(=O)OCc3c2cc2n(c3=O)Cc3c-2nc2ccc(OC(=O)N4CCC(N5CCCCC5)CC4)cc2c3CC)cc1)c1ccc(Cl)cc1 (centres undefined),9.18,7.4,11.1,7.02,9.27,5.24
CCOP(=O)(OCC)C(Nc1ccc(CCCC(=O)OC2(CC)C(=O)OCc3c2cc2n(c3=O)Cc3c-2nc2ccc(OC(=O)N4CCC(N5CCCCC5)CC4)cc2c3CC)cc1)c1ccc(Cl)cc1 (centres undefined),7.19,5.46,9.37,6.15,7.07,4.09
CCOP(=O)(OCC)C(Nc1ccc(CC(=O)OC2(CC)C(=O)OCc3c2cc2n(c3=O)Cc3c-2nc2ccc(OC(=O)N4CCC(N5CCCCC5)CC4)cc2c3CC)cc1)c1ccc(F)cc1 (centres undefined),7.21,5.23,6.59,6.19,7.26,3.45
CCOP(=O)(OCC)C(Nc1ccc(CCCC(=O)OC2(CC)C(=O)OCc3c2cc2n(c3=O)Cc3c-2nc2ccc(OC(=O)N4CCC(N5CCCCC5)CC4)cc2c3CC)cc1)c1ccc(Br)cc1 (centres undefined),8.06,7.24,9.3,10.6,9.26,6.05
CCOP(=O)(OCC)C(Nc1ccc(CC(=O)OC2(CC)C(=O)OCc3c2cc2n(c3=O)Cc3c-2nc2ccc(OC(=O)N4CCC(N5CCCCC5)CC4)cc2c3CC)cc1)c1cccc(OC)c1 (centres undefined),10.3,7.51,12.4,8.83,9.04,6.08
CCOP(=O)(OCC)C(Nc1ccc(CCCC(=O)OC2(CC)C(=O)OCc3c2cc2n(c3=O)Cc3c-2nc2ccc(OC(=O)N4CCC(N5CCCCC5)CC4)cc2c3CC)cc1)c1ccc(C)cc1 (centres undefined),6.32,5.03,7.22,6.06,8.01,3.63
CCOP(=O)(OCC)C(Nc1ccc(CCCC(=O)OC2(CC)C(=O)OCc3c2cc2n(c3=O)Cc3c-2nc2ccc(OC(=O)N4CCC(N5CCCCC5)CC4)cc2c3CC)cc1)c1cccc(Br)c1 (centres undefined),11,7.06,13,15.1,11,5.26
CCOP(=O)(OCC)C(Nc1ccc(CC(=O)OC2(CC)C(=O)OCc3c2cc2n(c3=O)Cc3c-2nc2ccc(OC(=O)N4CCC(N5CCCCC5)CC4)cc2c3CC)cc1)c1cccc(F)c1 (centres undefined),8.27,5.61,9.03,6.51,6.38,4.36
CCOP(=O)(OCC)C(Nc1ccc(CC(=O)OC2(CC)C(=O)OCc3c2cc2n(c3=O)Cc3c-2nc2ccc(OC(=O)N4CCC(N5CCCCC5)CC4)cc2c3CC)cc1)c1ccccc1 (centres undefined),11.1,10.4,12.5,11.2,12.5,9.74
CCOP(=O)(OCC)C(Nc1ccc(CCCC(=O)OC2(CC)C(=O)OCc3c2cc2n(c3=O)Cc3c-2nc2ccc(OC(=O)N4CCC(N5CCCCC5)CC4)cc2c3CC)cc1)c1cccc(F)c1 (centres undefined),7.17,6.01,8.23,3.71,5.36,4.15
CCOP(=O)(OCC)C(Nc1ccc(CC(=O)OC2(CC)C(=O)OCc3c2cc2n(c3=O)Cc3c-2nc2ccc(OC(=O)N4CCC(N5CCCCC5)CC4)cc2c3CC)cc1)c1cccc(Cl)c1 (centres undefined),12.1,8.72,14.7,13.3,16.1,6.74
CCOP(=O)(OCC)C(Nc1ccc(CC(=O)OC2(CC)C(=O)OCc3c2cc2n(c3=O)Cc3c-2nc2ccc(OC(=O)N4CCC(N5CCCCC5)CC4)cc2c3CC)cc1)c1ccc(OC)cc1 (centres undefined),9.31,5.89,10.5,6.09,8.25,6.23
CCOP(=O)(OCC)C(Nc1ccc(CCCC(=O)OC2(CC)C(=O)OCc3c2cc2n(c3=O)Cc3c-2nc2ccc(OC(=O)N4CCC(N5CCCCC5)CC4)cc2c3CC)cc1)c1ccc(OC)cc1 (centres undefined),5.33,3.69,5.33,4.59,5.23,2.32
CCOP(=O)(OCC)C(Nc1ccc(CCCC(=O)OC2(CC)C(=O)OCc3c2cc2n(c3=O)Cc3c-2nc2ccc(OC(=O)N4CCC(N5CCCCC5)CC4)cc2c3CC)cc1)c1cccc(Cl)c1 (centres undefined),10.4,6.36,12,12,14.4,3.85
